According to ChEMBL document CHEMBL2390933, “A class of pyrrole derivatives endowed with analgesic/anti-inflammatory activity” (Bioorg Med Chem, 2013):
pIC50: −log10 of the molar value.

How the values were obtained:
Mus musculus [1] = assay: Analgesic activity in Swiss albino mouse inflammatory pain model assessed as inhibition of acetic acid-induced writhing at 40 mg/kg, po administered 30 mins prior to acetic acid challenge relative to vehicle-treated control; format: functional
In short: (§1)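 Male Swiss albino mice (23–25 g), standard diet, water ad libitum, 23 ± 1 °C, 12 h light/dark cycle, randomised into groups. Compound or vehicle (suspended in 1% carboxymethylcellulose) given orally 30 min before ip 0.6% acetic acid. Writhes counted starting 5 min after injection. Reported as writhe count and % reduction versus vehicle-treated mice. Mean of 10 mice per group.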

Mus musculus [2] = assay: Analgesic activity in Swiss albino mouse inflammatory pain model assessed as inhibition of acetic acid-induced writhing at 20 mg/kg, po administered 30 mins prior to acetic acid challenge relative to vehicle-treated control; format: functional; in short: as §1
[3] = molecular target: T1, Prostaglandin G/H synthase 2 (Mus musculus, UniProt Q05769); assay: Inhibition of COX2 in mouse J774 cells assessed as inhibition of LPS-induced PGE2 production by radioimmunoassay; format: cell-based
T1 sequence (Q05769 whole entry): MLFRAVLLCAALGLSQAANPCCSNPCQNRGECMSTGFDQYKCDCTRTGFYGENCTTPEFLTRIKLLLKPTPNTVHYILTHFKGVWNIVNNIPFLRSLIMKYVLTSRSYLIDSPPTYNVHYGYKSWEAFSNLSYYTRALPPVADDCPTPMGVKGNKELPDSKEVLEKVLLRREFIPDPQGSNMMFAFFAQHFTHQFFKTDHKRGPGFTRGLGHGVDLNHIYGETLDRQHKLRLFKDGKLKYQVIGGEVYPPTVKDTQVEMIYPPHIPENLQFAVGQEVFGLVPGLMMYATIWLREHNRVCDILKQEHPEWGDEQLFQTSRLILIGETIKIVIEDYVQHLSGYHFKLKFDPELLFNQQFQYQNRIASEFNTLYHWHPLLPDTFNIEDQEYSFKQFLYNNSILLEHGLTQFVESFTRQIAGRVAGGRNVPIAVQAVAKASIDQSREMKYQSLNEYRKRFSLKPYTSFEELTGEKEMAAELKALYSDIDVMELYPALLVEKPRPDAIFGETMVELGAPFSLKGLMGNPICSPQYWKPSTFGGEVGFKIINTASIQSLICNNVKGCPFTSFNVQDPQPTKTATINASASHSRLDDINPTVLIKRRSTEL

Mus musculus [4] = assay: Analgesic activity in Swiss albino mouse inflammatory pain model assessed as inhibition of acetic acid-induced writhing at 10 mg/kg, po administered 30 mins prior to acetic acid challenge relative to vehicle-treated control; format: functional; in short: as §1
Mus musculus [5] = assay: Analgesic activity in Swiss albino mouse inflammatory pain model assessed as inhibition of acetic acid-induced writhing at 5 mg/kg, po administered 30 mins prior to acetic acid challenge relative to vehicle-treated control; format: functional; in short: as §1
[6] = molecular target: T2, Prostaglandin G/H synthase 1 (Mus musculus, UniProt P22437); assay: Inhibition of COX1 in mouse J774 cells using arachidonic acid as substrate assessed as inhibition of PGE2 production incubated for 15 mins prior to substrate addition measured after 30 mins by radioimmunoassay; format: cell-based
T2 sequence (P22437 whole entry): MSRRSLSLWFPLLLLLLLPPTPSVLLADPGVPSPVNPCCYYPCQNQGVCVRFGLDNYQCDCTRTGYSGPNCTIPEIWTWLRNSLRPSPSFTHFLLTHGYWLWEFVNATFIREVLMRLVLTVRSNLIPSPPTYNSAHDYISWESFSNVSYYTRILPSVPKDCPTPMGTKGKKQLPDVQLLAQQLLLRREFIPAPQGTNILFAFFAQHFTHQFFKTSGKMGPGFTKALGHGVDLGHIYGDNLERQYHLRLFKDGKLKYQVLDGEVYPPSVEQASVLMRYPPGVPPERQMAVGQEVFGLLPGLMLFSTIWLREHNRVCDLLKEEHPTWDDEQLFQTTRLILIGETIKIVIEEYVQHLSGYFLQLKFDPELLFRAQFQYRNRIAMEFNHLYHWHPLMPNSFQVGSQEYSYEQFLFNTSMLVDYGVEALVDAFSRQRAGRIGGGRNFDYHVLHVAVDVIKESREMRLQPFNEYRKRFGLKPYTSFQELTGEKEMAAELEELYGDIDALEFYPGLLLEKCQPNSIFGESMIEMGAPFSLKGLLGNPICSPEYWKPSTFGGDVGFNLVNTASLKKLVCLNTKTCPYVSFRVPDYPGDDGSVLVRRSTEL
In short: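 J774 cells allowed to adhere 2 h at 37 °C, 5% CO2; medium swapped for FBS-free medium just before use. Pre-treatment with compounds (0.01–10 µM) for 15 min, then 30 min at 37 °C with 15 µM arachidonic acid to activate constitutive COX-1. Supernatant PGE2 by RIA; triplicate wells, mean of three experiments as % inhibition vs control; IC50 from sigmoidal variable-slope fit.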

J774 = assay: Selectivity index, ratio of IC50 for COX1 in mouse J774 cells to IC50 for COX2 in mouse J774 cells; format: cell-based
[7] = molecular target: T3, Prostaglandin G/H synthase 2 (Mus musculus) (UniProt Q05769); assay: Ratio of celecoxib IC50 to compound IC50 for COX2 in mouse J774 cells; format: cell-based
T3 sequence (whole entry): T1 sequence (Q05769 whole entry)
In short: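 The COX-2 IC50 was measured in J774 cells stimulated 24 h with E. coli LPS (10 µg/mL) with or without compound (0.01–10 µM). Supernatant PGE2 by RIA; triplicate wells, mean of three experiments; IC50 from a sigmoidal variable-slope fit. Celecoxib served as the reference for the index.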

Mus musculus [8] = assay: Analgesic activity in Swiss albino mouse inflammatory pain model assessed as inhibition of acetic acid-induced writhing at 1 mg/kg, po administered 30 mins prior to acetic acid challenge relative to vehicle-treated control; format: functional; in short: as §1
[9] = molecular target: Prostaglandin G/H synthase 1 (Homo sapiens, UniProt P23219); format: tissue-based, Blood
[10] = molecular target: T4, Prostaglandin G/H synthase 2 (Homo sapiens, UniProt P35354); design: species or system Blood
T4 sequence (P35354 whole entry): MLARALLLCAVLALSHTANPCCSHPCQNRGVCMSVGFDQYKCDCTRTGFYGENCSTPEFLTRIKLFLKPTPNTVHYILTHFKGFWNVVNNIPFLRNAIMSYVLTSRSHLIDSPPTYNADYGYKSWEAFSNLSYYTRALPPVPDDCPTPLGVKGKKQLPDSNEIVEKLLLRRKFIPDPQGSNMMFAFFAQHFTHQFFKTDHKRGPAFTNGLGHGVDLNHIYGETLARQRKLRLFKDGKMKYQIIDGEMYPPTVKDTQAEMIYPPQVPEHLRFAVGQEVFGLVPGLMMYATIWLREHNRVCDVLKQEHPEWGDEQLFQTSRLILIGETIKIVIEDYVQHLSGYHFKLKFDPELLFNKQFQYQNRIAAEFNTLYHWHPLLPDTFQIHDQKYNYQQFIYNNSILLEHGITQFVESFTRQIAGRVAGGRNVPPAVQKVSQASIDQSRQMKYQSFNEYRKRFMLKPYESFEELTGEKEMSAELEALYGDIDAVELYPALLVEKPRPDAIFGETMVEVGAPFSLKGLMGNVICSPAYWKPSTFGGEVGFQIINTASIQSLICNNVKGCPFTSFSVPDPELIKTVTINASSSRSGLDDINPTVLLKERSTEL

Homo sapiens = species: Homo sapiens; assay: Selectivity ratio of IC50 for platelet COX1 in human whole blood to IC50 for monocyte COX2 in human whole blood; format: tissue-based

Sequence of Prostaglandin G/H synthase 1 (Homo sapiens, UniProt P23219) (P23219 whole entry): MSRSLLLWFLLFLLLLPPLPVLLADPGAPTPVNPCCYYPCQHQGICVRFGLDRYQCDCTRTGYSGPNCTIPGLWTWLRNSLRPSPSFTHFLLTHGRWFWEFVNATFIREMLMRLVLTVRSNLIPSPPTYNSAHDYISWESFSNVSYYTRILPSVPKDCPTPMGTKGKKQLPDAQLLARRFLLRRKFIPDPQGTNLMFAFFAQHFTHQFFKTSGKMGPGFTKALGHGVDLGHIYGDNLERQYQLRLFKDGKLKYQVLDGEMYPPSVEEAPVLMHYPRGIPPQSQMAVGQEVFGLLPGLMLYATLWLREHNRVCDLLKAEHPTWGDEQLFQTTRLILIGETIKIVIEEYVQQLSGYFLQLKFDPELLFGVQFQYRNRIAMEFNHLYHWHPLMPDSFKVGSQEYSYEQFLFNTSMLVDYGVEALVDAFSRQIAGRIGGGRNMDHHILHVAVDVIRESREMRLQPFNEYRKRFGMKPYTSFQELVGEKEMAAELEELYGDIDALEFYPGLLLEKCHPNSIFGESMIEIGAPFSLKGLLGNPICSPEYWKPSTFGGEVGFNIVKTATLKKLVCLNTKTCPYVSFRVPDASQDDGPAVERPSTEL

Structure (SMILES) | inhibition in vivo at 40 mg/kg (Mus musculus [1]) [%] | inhibition in vivo at 20 mg/kg (Mus musculus [2]) [%] | pIC50 [3] | inhibition in vivo at 10 mg/kg (Mus musculus [4]) [%] | inhibition in vivo at 5 mg/kg (Mus musculus [5]) [%] | pIC50 [6] | Ratio IC50 (J774) | Ratio IC50 [7] | inhibition in vivo at 1 mg/kg (Mus musculus [8]) [%] | pIC50 [9] | pIC50 [10] | Ratio IC50 (Homo sapiens)
Cc1c(/C=N\O)cc(-c2ccc(S(C)(=O)=O)cc2)n1-c1ccccc1 | 57 | 53 | 6.72 | 27 | 13 | < 5.00 | > 52.6 | – | – | – | – | –
Cc1c(C#N)cc(-c2ccc(S(C)(=O)=O)cc2)n1-c1ccc(F)cc1 | 45 | 33 | – | 36 | 5 | < 5.00 | – | – | – | – | – | –
Cc1c(/C=N\O)cc(-c2ccc(S(C)(=O)=O)cc2)n1-c1ccc(F)cc1 | 47 | 41 | 6.44 | 36 | 2 | < 5.00 | > 27.8 | – | – | – | – | –
Cc1c(C=O)cc(-c2ccc(S(C)(=O)=O)cc2)n1-c1cccc(F)c1 | – | 44 | 8.02 | 39 | – | < 5.00 | > 1050 | 8 | – | – | – | –
Cc1c(C=O)cc(-c2ccc(S(C)(=O)=O)cc2)n1-c1ccc(F)c(F)c1 | 60 | 52 | 7.15 | 53 | 50 | < 5.00 | > 143 | – | 36 | 4.15 | 4.83 | 4.8
Cc1c(C#N)cc(-c2ccc(S(C)(=O)=O)cc2)n1-c1ccc(F)c(F)c1 | 57 | 38 | 8.66 | 19 | 8 | < 5.00 | > 454 | 36 | – | – | – | –
Cc1c(/C=N\O)cc(-c2ccc(S(C)(=O)=O)cc2)n1-c1cccc(F)c1 | 45 | 42 | 6.36 | 32 | – | < 5.00 | > 22.7 | – | – | – | – | –
Cc1ccc(-c2cc(C(F)(F)F)nn2-c2ccc(S(N)(=O)=O)cc2)cc1 [CELECOXIB] | 69 | 58 | – | 57 | 50 | – | – | – | 42 | – | – | –
Cc1c(C=O)cc(-c2ccc(S(C)(=O)=O)cc2)n1-c1ccccc1 | 30 | 32 | 7.47 | 23 | – | < 5.00 | > 294 | – | – | – | – | –
Cc1c(C#N)cc(-c2ccc(S(C)(=O)=O)cc2)n1-c1ccccc1 | 59 | 42 | 6.44 | 28 | – | < 5.00 | > 27.8 | – | – | – | – | –
Cc1c(C=O)cc(-c2ccc(S(C)(=O)=O)cc2)n1-c1ccc(F)cc1 | 31 | 30 | – | – | 5 | < 5.00 | – | – | – | – | – | –
Cc1c(C#N)cc(-c2ccc(S(C)(=O)=O)cc2)n1-c1cccc(F)c1 | 38 | 33 | 7.89 | 28 | 21 | < 5.00 | > 769 | – | – | 4.30 | 5.89 | 38.8
Cc1c(/C=N\O)cc(-c2ccc(S(C)(=O)=O)cc2)n1-c1ccc(F)c(F)c1 | – | 27 | 6.80 | 19 | 10 | < 5.00 | > 62.5 | – | – | 3.79 | 4.76 | 9.3
